# Screening data (PubChem BioAssay)
# ADAM10 inh: human ADAM10 inhibitors, primary screen, biochemical, QFRET, HTS; actives 0.62% (n = 370,000); recombinant ADAM10, EDANS/DABCYL FRET peptide cleavage, 3 h; inhibition, % at 7 µM; Disintegrin and metalloproteinase domain-containing protein 10 (Homo sapiens), O14672;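 active = inhibition above a per-campaign cutoff equal to the mean of compounds falling between control-based bounds plus 3 SD, cut at about 20% in these data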;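 also: 0% = DMSO wells while the 100% control is not disclosed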
# Target sequence (O14672 214-748 limits assumed): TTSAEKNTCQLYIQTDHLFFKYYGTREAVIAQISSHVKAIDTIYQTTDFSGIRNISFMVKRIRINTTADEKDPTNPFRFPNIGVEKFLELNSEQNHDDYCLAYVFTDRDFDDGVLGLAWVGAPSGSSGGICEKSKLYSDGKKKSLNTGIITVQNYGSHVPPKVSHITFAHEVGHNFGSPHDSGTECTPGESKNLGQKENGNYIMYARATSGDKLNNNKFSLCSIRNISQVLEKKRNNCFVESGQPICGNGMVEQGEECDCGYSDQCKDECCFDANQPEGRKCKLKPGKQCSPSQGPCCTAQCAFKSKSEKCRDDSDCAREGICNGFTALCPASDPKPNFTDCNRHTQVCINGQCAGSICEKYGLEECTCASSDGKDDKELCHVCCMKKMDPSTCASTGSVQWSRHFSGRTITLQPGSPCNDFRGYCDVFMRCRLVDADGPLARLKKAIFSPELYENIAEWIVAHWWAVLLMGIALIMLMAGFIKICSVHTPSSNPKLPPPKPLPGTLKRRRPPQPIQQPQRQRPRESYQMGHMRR
# V-ATPase pH: regulators of yeast V-ATPase proton pumping, primary screen, pHLuorin cytosolic pH fluorescence; S. cerevisiae; response, % at 10 µM; actives 0.37% (n = 350,000); AID 504577, 2011; in the data active = response mostly above about 7.3%, no sharp cut-off; inactive = mostly below about 5.4%; also: actives read high
# aDG glyco act: activators of alpha-DG glycosylation, primary screen, uHTS, Pro5-aDG cells, AlphaScreen | activation, % at 10 µM | actives 0.22% (n = 360,000) | AID 624168, 2012 | alpha-DG glycosylation AlphaScreen (IIH6); 0% Pro5, 100% B10-LARGE cell signal;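 active = activation of at least 8% versus controls, or a plate z-score of at least 8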;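 also: Pro5 are CHO cells carrying HIG-tagged alpha-DG that lacks glycosylation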
# Hep lipid drop: inhibitors of hepatocyte lipid droplet formation, primary screen, imaging, high-throughput imaging, BODIPY stain; AML12 mouse hepatocytes, oleate lipid droplets; inhibition, % at 6.5 µM; actives 0.4% (n = 240,000);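 active = lipid droplet intensity inhibited by at least 50%, with more than 500 cells counted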
#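 Test system: AML12 hepatocytes (mouse); reagent: oleate loading, 100 µM; dosing: one dose, 6.5 µM compound; incubation: overnight exposure; signal: fluorescence imaging, 20x objective, two fields per well; read-out basis: % inhibition of corrected integrated BODIPY droplet signal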
# MPTP inh: mitochondrial permeability transition pore inhibitors, primary screen, biochemical, isolated mouse mitochondria, absorbance; inhibition, % at 10 µM; Ca2+ swelling absorbance, 30 min; actives 1.4% (n = 360,000);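 active = inhibition of 50% or more, scaled per plate between neutral and stimulator controls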;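 also: 0% = DMSO wells given calcium and 100% = 1 mM EGTA wells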
# ADAM17 inh: ADAM17 inhibitors, primary screen, biochemical, QFRET; Disintegrin and metalloproteinase domain-containing protein 17 (Homo sapiens), P78536; recombinant ADAM17, EDANS/DABCYL FRET peptide cleavage; inhibition, % at 6.95 µM; actives 0.83% (n = 370,000); AID 720648, 2013;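 active = inhibition above the mean of compounds lying between control limits plus 3 SD, set per campaign, cut at about 8.5% in these data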;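 also: 0% = DMSO-only wells as the low control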
# Rh123 counter: fluorescence retest of MPTP screen hits in isolated mitochondria, single concentration; actives 78% (n = 5,000); shares compounds with MPTP inh; inhibition, % at 10 µM; membrane potential, Rhodamine 123 fluorescence; in the data active = inhibition above about 22%;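 also: 0% = DMSO vehicle and 100% = positive control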
# MPTP abs DR: mitochondrial permeability transition pore inhibitors, dose response, biochemical, absorbance, uHTS hits; AID 651561, 2012; shares compounds with MPTP inh; isolated mitochondria swelling; IC50, µM; actives 58% (n = 780); in the data active = IC50 below about 20 µM
# MPTP cs DR: fluorescent counter-screen in isolated mitochondria, dose response, counter-screen for MPTP inhibitor project, biochemical, fluorescence, uHTS hits; shares compounds with MPTP inh; AID 651564, 2012; isolated mitochondria counterscreen, fluorescence read-out; actives 49% (n = 780); IC50, µM; in the data active = IC50 below about 80 µM
# Active calls of the source: *; i = inactive; / = not tested or not shown; + = active, no number. The list is not random: actives were taken first. Their share in the collection is about 3.1%.
SMILES,ADAM10 inh,V-ATPase pH,aDG glyco act,Hep lipid drop,MPTP inh,ADAM17 inh,Rh123 counter,others
Cc1ccc(-c2csc(NC(=O)CSc3nc(C)cs3)n2)cc1,6.3,-4.4,0.0,-15.2,69.5*,3.7,56.2*,
CN(N)c1nc(C(F)(F)F)nc2ccccc12,-5.4,-0.8,0.0,-7.5,-0.6,-0.9,/,
S=C(NCc1cccs1)Nc1cc(Cl)cc(Cl)c1,9.0,-2.3,0.0,0.8,89.5*,3.3,78.2*,
O=C(Nc1ccc(-c2nc3ccccc3o2)cc1)c1ccc(N2CCOCC2)c([N+](=O)[O-])c1,-9.9,3.2,0.2,/,87.0*,-5.7,64.2*,
COc1ccccc1CNc1nc(NCc2ccccc2SC)c2sccc2n1,7.6,/,1.3,/,84.6*,1.6,84.4*,
O=C(Nc1ccc(S(=O)(=O)N2CCOCC2)cc1)c1cc(-c2cc(Cl)ccc2O)n[nH]1,26.6*,2.5,-0.5,0.2,74.7*,5.3,61.3*,
Cc1ccc2nc(C)c(CN3CCN(c4ccc([N+](=O)[O-])cc4Cl)CC3)n2c1,-4.5,0.5,1.0,-32.2,87.9*,0.1,101.8*,
CCOC(=O)C(Cc1ccccc1)P(=O)(OCC)OCC (stereo unspecified),-5.8,/,/,/,/,-5.3,/,
CCCCCCC#Cc1cncc(C(=O)NNC(=O)Nc2cc(Cl)cc(Cl)c2)c1,6.0,0.2,0.0,-0.5,54.8*,1.4,55.0*,
Cc1onc(C(=O)N2CCN(C(c3ccc(Cl)cc3)c3ccc(Cl)cc3)CC2)c1[N+](=O)[O-],15.0,/,/,/,/,6.1,/,
COc1ccc(-c2nnc(SCC(=O)Nc3ccc4cn[nH]c4c3)n2Cc2ccco2)cc1,-7.5,/,/,/,/,-1.4,/,
CCCCCCCCCCn1c2c(c(=N)c3c1CCC3)CCC2,7.5,1.7,0.7,/,84.7*,1.9,99.4*,
COc1ccc(-c2c(C(=O)c3ccccc3)[nH]c(N)c2C(=O)c2c[nH]c3ccccc23)cc1OC,11.9,/,/,/,/,3.0,/,
COc1ccc(C(=O)Nc2ccc(-c3cn4ccsc4n3)cc2)cc1S(=O)(=O)N1CCOCC1,-1.0,-0.5,2.3,/,58.1*,3.7,9.1,MPTP abs DR=>100;MPTP cs DR=>80
COc1ccc(C(=O)Nc2ccc(N3CCOCC3)cc2)cc1S(=O)(=O)N1CCOCC1,-0.6,10.0,0.0,/,1.0,0.8,/,
COc1cc(CNc2ncnc3c2[nH]c2ccc(C)cc23)cc(OC)c1,-144.9,3.2,0.1,13.1,86.0*,-60.3,83.2*,
Cc1cc(C)c2nc(N(CCCN(C)C)C(=O)c3ccc4c(c3)OCCO4)sc2c1,3.4,-1.4,1.0,/,88.7*,-3.1,-18.2,
c1ccc(CNc2nc(N3CCN(Cc4ccccc4)CC3)nc3ccccc23)cc1,-51.8,0.2,1.3,-9.8,52.8*,-19.1,80.6*,
Cc1cccc(NC(=O)CN2C(=O)CCSc3ccccc32)c1C,-4.2,/,/,/,/,-1.4,/,
O=C(Nc1cccc(C(F)(F)F)c1)c1cc2c(=O)c3ccccc3oc2nc1C(F)(F)F,-6.8,2.5,1.7,/,74.7*,1.0,53.4*,
CC(C)CNC(=O)C1CSCCS(=O)(=O)N1Cc1ccccc1 (stereo unspecified),-2.2,/,/,/,/,-3.1,/,
CCN(CC)c1ccc2c(-c3ccc(S(=O)(=O)O)cc3S(=O)(=O)[O-])c3ccc(=[N+](CC)CC)cc-3oc2c1,/,2.2,0.0,-1.8,64.4*,/,1.0,
CC(C)CCOc1cccc(OCC(=O)Nc2ccncc2)c1,4.5,2.4,1.0,-33.0,106.8*,-2.0,100.5*,
CCOc1ccc(C=NNC(=O)c2cc(-c3ccc(Cl)cc3)n[nH]2)cc1,-4.3,/,/,/,/,-2.9,/,
NC(=O)COc1ccc(=O)n(-c2ccccc2)n1,-1.1,-0.5,0.0,/,-0.6,-0.1,/,
SMILES,ADAM10 inh,V-ATPase pH,aDG glyco act,Hep lipid drop,MPTP inh,ADAM17 inh,Rh123 counter,others
CC(C)(C)C1=CC(=O)C(=O)C(C(C)(C)C)=C1,/,10.0,-0.4,2.0,79.7*,/,4.4,
CC1CCC(C(C)C)C(OCC(O)CN2CCN(Cc3ccccc3)CC2)C1 (stereo unspecified),10.8,0.8,0.7,/,86.3*,3.3,-1.4,MPTP abs DR=i;MPTP cs DR=40.3*
Cc1[nH]c2ccc(C(=O)NCCCN3CCN(C)CC3)cc2c1C,-9.4,3.2,0.2,-0.2,-1.7,-1.9,/,
CCCCCCCn1c(=N)n(CC(=O)c2ccco2)c2ccccc21,-0.1,1.5,4.7,5.5,82.9*,3.6,40.6*,
CN1CC=C(c2ccccc2)N(c2ccccc2)C1=O,0.2,/,/,/,/,1.1,/,
Cn1nc(-c2ccccc2)cc1NC(=O)Nc1ccc(F)cc1,5.2,1.6,0.0,11.4,65.6*,0.1,80.7*,
O=C(Nc1ccccc1)Nc1cccc(Cl)c1,0.8,-3.3,1.5,-11.3,95.7*,3.9,87.1*,
Cc1cccc(NC(=O)CSc2nnc(CCC(=O)Nc3ccc(C)c(Cl)c3)n2C)c1,-4.8,1.1,0.0,-1.5,-0.4,-1.3,/,
CCCCOc1ccc(CONS(=O)(=O)c2ccc(NC(C)=O)cc2)cc1Cl,7.0,3.9,7.0,10.4,94.5*,1.6,73.5*,
CCc1c2c3n4c1CCC[C@@H]4C[C@@H]3O[Si](C(C)C)(C(C)C)OC(C)C2=O (stereo partly specified),-36.9,/,/,/,/,-11.6,/,
Cc1cc(/C=C2/SC(=S)N(c3cccc(C(F)(F)F)c3)C2=O)c(C)n1-c1cccnc1,/,-5.3,2.3,/,104.7*,/,86.8*,
Cc1ccc(-c2cc(C(=O)Nc3ccc(S(=O)(=O)N4CC(C)OC(C)C4)cc3)[nH]n2)c(O)c1 (stereo unspecified),13.2,-1.4,0.4,2.5,51.3*,4.0,69.4*,
Cc1ccc(C2C(C#N)=C(N)SC(N)=C2C#N)c(C)c1,/,4.5,-0.1,/,52.6*,/,63.7*,
Cn1c(=O)c2[nH]c(Cc3cccc(O)c3)nc2n(C)c1=O,-3.3,-5.2,0.0,/,-0.4,-4.4,/,
CCN(CC)CCSC(=O)C(c1ccccc1)c1ccccc1,-2.5,/,0.1,/,65.0*,-2.1,-2.5,MPTP abs DR=i;MPTP cs DR=>80
COc1cc(CNCCO)ccc1OCC(=O)Nc1ccc(Br)cc1,6.2,1.2,0.5,0.5,59.3*,-3.2,-9.9,MPTP abs DR=i;MPTP cs DR=>80
